STAT3 blocker: IL-6 driven STAT3 reporter inhibitors, primary screen, U3A cells, luciferase, luminescence, MLSCN library; IL-6 STAT3-luciferase reporter; host cell line lacks STAT1; inhibition, % at 5.5 µM; 190,000 tested, 0.89% active; AID 862, 2007;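 active means inhibition above the mean inhibition across all screened compounds plus 3 SD, cut at about 44% in these data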;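 further: 0% = DMSO only wells and 100% = 100 µM nifuroxazide control wells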
STAT1 act: STAT1 signaling activators, primary screen, cell-based, HTS, luciferase reporter. AID 932, 2007. activation (% of control), % at 5.5 µM. 200,000 tested, 2.6% active. NIH 3T3 STAT1-luciferase reporter, IFN-gamma, luminescence; 100% = IFN-gamma alone, no compound;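 active means activation above the screen-wide mean activation plus 3 SD, cut at about 130% in these data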;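 further: raw ratio to IFN-gamma control signal so 100% means no change and 0% no light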
STAT3 act: IL-6 driven STAT3 reporter potentiators, primary screen, U3A cells, luciferase, luminescence, MLSCN library | IL-6 STAT3-luciferase reporter; 100% = signal with IL-6 EC80 alone | activation (% of control), % at 5.6 µM | 190,000 tested, 0.91% active | AID 871, 2007;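 active means activation above the screen-wide mean of compound activation plus 3 SD, cut at about 130% in these data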;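 further: 0% = background luminescence of wells with medium and substrate only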
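Material: STAT3-luciferase reporter U3A cells. Controls: IL-6-treated wells, 100% activation. Read-out: % activation versus median of IL-6-stimulated wells. Probe or stimulus: IL-6 stimulus at 33 ng/mL final. Timing: compound 1 h, then IL-6 6 h at 37 °C. Signal: reporter luminescence signal.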
NF-kB expr up: activators of NF-kB expression in neurons, primary screen, cell-based, HTS; human neuronal cells, NF-kB reporter expression; stronger effect = higher value; fold change at 12.5 µM; 190,000 tested, 1.6% active; AID 1239, 2008; in the data active means fold change above about 3.3
STAT1 blocker: STAT1 signaling inhibitors, primary screen, cell-based, HTS, luciferase reporter. NIH 3T3 STAT1-luciferase reporter, IFN-gamma, luminescence. AID 920, 2007. 200,000 tested, 0.35% active. inhibition, % at 5.5 µM;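 active means inhibition above a set limit, the mean inhibition across all tested compounds plus 3 SD, cut at about 34% in these data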;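 further: 0% = IFN-gamma with DMSO and 100% = IFN-gamma with 300 µM nifuroxazide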
APP 5'UTR act: activators of APP 5'UTR luciferase reporter, primary screen, SH-SY5Y cells; 190,000 tested, 1% active; SH-SY5Y APP 5'UTR luciferase reporter, luminescence; zero percent = DMSO vehicle wells; activation, % at 2 µM;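 active means activation above a set limit, based on mean plus 3 SD of controls, cut at about 140% in these data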
* marks the source's active call; other numbers are inactive results; . = not tested or not shown. Rows were chosen to be rich in hits. Some 5.1% of all compounds tested hit in one or more screens of this group.

SMILES	STAT3 blocker	STAT1 act	STAT3 act	NF-kB expr up	STAT1 blocker	APP 5'UTR act
O=C(/C=C/c1cccs1)c1ccc(N2CCOCC2)cc1	21	120	85	3.2	-21	236*
COc1cc(N/N=C/c2ccccc2O)ncn1	19	108	83	2.8	-9	-41
Cn1cccc1C(=O)C(=O)Nc1cccc(Cl)c1Cl	-71	147*	157*	3.6*	-53	35
c1csc(CSc2nc3ccccc3s2)c1	-2	145*	107	2.8	-47	55
CCOc1ccc(/C=C(\C(=O)O)c2ccc(S(=O)(=O)N3CCOCC3)s2)cc1OC	8	103	100	1.1	-4	-2
CCOC(=O)c1cnn(-c2nc(-c3cccc(F)c3)cs2)c1C(F)(F)F	24	106	88	0.51	-7	-5
CN(CC(=O)OCC(=O)NCC(F)(F)F)S(=O)(=O)c1ccc(Cl)cc1	7	101	103	1.1	-3	12
Cc1snc2sc(C(=O)c3ccc(Br)cc3)c(N)c12	8	135*	99	1.3	-38	3
Cc1ccc(NC(=O)Cn2nc(-c3ccccc3Cl)ccc2=O)c(Br)c1	3	98	99	1.6	1	14
CC(C)(C)c1ccc(/C=C/C(=O)N2CCOCC2)cc1	-13	132*	114	2.2	-36	57
CSc1nnc(-c2cc[n+](C)cc2)n1CCO	3	94	102	1.3	7	-7
Cc1c(C(=O)N2CCOCC2)sc2nc(-c3ccccc3)cn12	8	134*	98	2	-37	61
Cc1cccc(/C(N)=N/OC(=O)c2cccs2)c1	-7	140*	106	6*	-44	237*
CCCc1cc2c(=O)c(-c3ccccn3)coc2cc1OC	7	136*	98	3.9*	-39	16
CCCCC(CC)CNC(=O)CC1Nc2c3ccccc3nc(=S)n2C1=O (stereo unspecified)	12	109	99	0.91	-11	9
N#C/C(=C\c1ccc(Sc2ccccc2)o1)c1nc2ccccc2[nH]1	-14	107	109	1.7	-5	139*
CCc1ccc2oc(-c3ccc(OC)cc3)cc(=Nc3c(C)n(C)n(-c4ccccc4)c3=O)c2c1	1	105	102	0.64	-7	173*
O=C(NC(=S)N(Cc1ccccc1)c1ccccn1)C1CC1	2	102	94	1.1	-2	5
CCCCSc1cnn(-c2ccccc2)c(=O)c1SCCCC	8	101	96	0.86	2	7
COc1ccc(-n2c(SCC(=O)c3ccc[nH]3)nnc2-c2ccccc2)cc1	2	103	97	0.97	-3	4
Cc1ccc(C(=O)Nc2ccc3cn[nH]c3c2)cc1S(=O)(=O)N1CCOCC1	-40	130*	142*	.	-32	2
Cc1cccc(C(=O)Oc2ccc(/C=N/O)cc2)c1	-2	135*	105	3.1	-38	149*
CCOC(=O)CSc1ccc(C(=O)Nc2ccc(OC)cc2)cn1	16	98	90	1.1	-1	-4
CCCCCCCCNC(=O)c1cccnc1SCC(=O)Nc1ccc(OC)cc1OC	16	95	87	1	6	27
COc1ccc(-c2nc3ccc([N+](=O)[O-])cc3o2)cc1	16	111	90	2.8	-13	150*
CC(C)(O)C(=O)N=Nc1c(O)[nH]c2ccccc12	-6	115	108	1.5	-17	46
O=C(Cc1cc(=O)[nH]c(=O)[nH]1)NCCN1CCOCC1	10	116	99	1	-17	-4
